Experimental data from BindingDB's records for doi:10.1021/acs.jmedchem.5b01146 (University of California Irvine, 2016).

Molecular target: Cytochrome P450 3A4 (Homo sapiens, UniProt P08684)
Assay: Binding affinity to C-terminal four-histidine tagged human CYP3A4delta3 to 24 residues expressed in Escherichia coli assessed as spectral dissociation constant by spectrophotometric method
Outline: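 Purified recombinant CYP3A4 titrated in 50 mM phosphate pH 7.4 with 20% glycerol and 1 mM DTT, adding small aliquots of compound in DMSO (final solvent <2%). Absorbance spectra recorded on a spectrophotometer. Ks obtained by one- or two-site saturation fitting of absorbance change versus ligand concentration.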

Sequence of Cytochrome P450 3A4 (P08684 whole entry, the tested form may be a part): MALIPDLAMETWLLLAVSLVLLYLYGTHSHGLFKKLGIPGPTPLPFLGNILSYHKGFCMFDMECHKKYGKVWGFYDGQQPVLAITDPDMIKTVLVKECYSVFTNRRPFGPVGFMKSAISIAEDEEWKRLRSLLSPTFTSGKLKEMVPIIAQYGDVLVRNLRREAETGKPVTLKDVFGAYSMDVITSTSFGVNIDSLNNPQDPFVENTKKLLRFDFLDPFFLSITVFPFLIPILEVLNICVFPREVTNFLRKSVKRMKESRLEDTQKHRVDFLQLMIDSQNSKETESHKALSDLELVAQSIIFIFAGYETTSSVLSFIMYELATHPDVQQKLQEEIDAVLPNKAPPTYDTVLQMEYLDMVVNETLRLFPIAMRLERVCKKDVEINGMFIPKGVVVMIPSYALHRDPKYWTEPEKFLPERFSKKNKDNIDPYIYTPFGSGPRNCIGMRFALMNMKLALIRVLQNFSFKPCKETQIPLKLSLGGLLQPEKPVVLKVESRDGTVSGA

SMILES | Kd [mM]
c1ccncc1 [CHEBI:16227] | 4.5
CC(C)(C)OC(=O)NCCCCCC(=O)NCc1cccnc1 | 0.105
